{"source": "ChEMBL document CHEMBL3352416", "about": "“Discovery of carbohybrid-based 2-aminopyrimidine analogues as a new class of rapid-acting antimalarial agents using image-based cytological profiling assay” (J Med Chem, 2014)", "key": {"[1]": {"experiment": "Half life in Sprague-Dawley rat at 1 mg/kg, ip", "type": "ADME, organism-based", "set-up": "dose 1 mg/kg, route intraperitoneal", "details": "in vivo"}, "Plasmodium falciparum [2]": {"system": "Plasmodium falciparum", "experiment": "Antimalarial activity against Plasmodium falciparum W2 by automated image mining based cytological profiling assay", "type": "functional, organism-based", "summary_of_the_method": "(§1)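 Parasite cultures in 384-well format, read by automated imaging. Infected erythrocytes detected by DAPI nuclear staining against WGA-AlexaFluor 488 host-cell stain, and viability by Mitotracker Red CMXRos. Total culture parasitaemia quantified. EC50 given as mean±SD of two independent experiments, each in duplicate.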"}, "[3]": {"experiment": "AUC in Sprague-Dawley rat at 5 mg/kg, ip", "type": "ADME, organism-based", "set-up": "dose 5 mg/kg, route intraperitoneal", "details": "plasma"}, "Plasmodium falciparum [4]": {"system": "Plasmodium falciparum", "experiment": "Antimalarial activity against tightly synchronized Plasmodium falciparum K1 assessed as parasite stage accumulation index at schizonts stages at 10 uM treated at 6 to 30 hrs post-invasion by automated image mining based cytological profiling assay", "type": "functional, organism-based"}, "Plasmodium falciparum [5]": {"system": "Plasmodium falciparum", "experiment": "Antimalarial activity against Plasmodium falciparum K1 by automated image mining based cytological profiling assay", "type": "functional, organism-based", "summary_of_the_method": "as §1"}, "Plasmodium falciparum [6]": {"system": "Plasmodium falciparum", "experiment": "Antimalarial activity against tightly synchronized Plasmodium falciparum K1 assessed as parasite stage accumulation index at trophozoites stages at 10 uM treated at 6 to 30 hrs post-invasion by automated image mining based cytological profiling assay", "type": "functional, organism-based"}, "[7]": {"experiment": "AUC in Sprague-Dawley rat at 1 mg/kg, ip", "type": "ADME, organism-based", "set-up": "dose 1 mg/kg, route intraperitoneal", "details": "plasma"}, "Plasmodium chabaudi [8]": {"system": "Plasmodium chabaudi", "experiment": "Antimalarial activity against Plasmodium chabaudi infected in BALB/c mouse assessed as reduction in blood parasitaemia level at 3 to 30 mg/kg, ip treated on day 1 to day 3 post-infection measured on day 4 post-infection by Giemsa staining based light microscopy", "type": "functional, organism-based", "summary_of_the_method": "(§2)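 Groups of five BALB/c mice infected i.p. with 2 × 10^7 P. chabaudi-parasitized erythrocytes. Day 1 pre-treatment parasitaemia read from tail-blood thin smears, then i.p. dosing at 0.03, 0.3, 3, 10 or 30 mg/kg, repeated for two more days. Day 4 parasitaemia scored by light microscopy of Giemsa-stained thin smears; dose-response evaluated by probit analysis.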"}, "Plasmodium falciparum [9]": {"system": "Plasmodium falciparum", "experiment": "Antimalarial activity against tightly synchronized Plasmodium falciparum K1 assessed as parasite stage accumulation index at late ring stages at 10 uM treated at 6 to 30 hrs post-invasion by automated image mining based cytological profiling assay", "type": "functional, organism-based"}, "[10]": {"experiment": "Tmax in Sprague-Dawley rat at 5 mg/kg, ip", "type": "ADME, organism-based", "set-up": "dose 5 mg/kg, route intraperitoneal", "details": "in vivo"}, "[11]": {"experiment": "Selectivity index, ratio of CC50 for human HepG2 cells to EC50 for Plasmodium falciparum", "type": "toxicity, cell-based", "details": "read-out: Ratio CC50/EC50", "summary_of_the_method": "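Ratio of HepG2 CC50 (resazurin assay) to the highest EC50 among P. falciparum K1, HB3 and W2. Parasite EC50 values are means of two independent experiments, each run in duplicate.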"}, "Plasmodium falciparum [12]": {"system": "Plasmodium falciparum", "experiment": "Antimalarial activity against Plasmodium falciparum HB3 by automated image mining based cytological profiling assay", "type": "functional", "summary_of_the_method": "as §1"}, "[13]": {"experiment": "Stability in mouse liver microsomes assessed as remaining compound level at 1 uM incubated for 5 mins in presence of NADPH measured after 30 mins by LC/MS/MS method", "type": "ADME", "details": "read-out: Stability", "summary_of_the_method": "(§3)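 Percent parent compound remaining after 30 min incubation with liver microsomes; n = 3.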"}, "Plasmodium chabaudi [14]": {"system": "Plasmodium chabaudi", "experiment": "Antimalarial activity against Plasmodium chabaudi infected in BALB/c mouse assessed as reduction in parasitaemia level treated intraperitoneally on day 1 to day 3 post-infection measured on day 4 post-infection by Giemsa staining based light microscopy", "type": "functional", "summary_of_the_method": "as §2"}, "[15]": {"experiment": "Cmax in Sprague-Dawley rat at 1 mg/kg, ip", "type": "ADME, organism-based", "set-up": "dose 1 mg/kg, route intraperitoneal", "details": "in vivo"}, "[16]": {"experiment": "Stability in human liver microsomes assessed as remaining compound level at 1 uM incubated for 5 mins in presence of NADPH measured after 30 mins by LC/MS/MS method", "type": "ADME", "details": "read-out: Stability", "summary_of_the_method": "as §3"}, "Plasmodium chabaudi [17]": {"system": "Plasmodium chabaudi", "experiment": "Antimalarial activity against Plasmodium chabaudi infected in BALB/c mouse assessed as reduction in accumulation of ring-stage parasites level at 3 to 30 mg/kg, ip treated on day 1 to day 3 post-infection measured on day 4 post-infection by Giemsa staining based light microscopy", "type": "functional, organism-based", "summary_of_the_method": "as §2"}, "Plasmodium falciparum [18]": {"system": "Plasmodium falciparum", "experiment": "Antimalarial activity against tightly synchronized Plasmodium falciparum K1 assessed as parasite stage accumulation index at early ring stages at 10 uM treated at 6 to 30 hrs post-invasion by automated image mining based cytological profiling assay", "type": "functional, organism-based"}, "[19]": {"experiment": "Tmax in Sprague-Dawley rat at 1 mg/kg, ip", "type": "ADME, organism-based", "set-up": "dose 1 mg/kg, route intraperitoneal", "details": "in vivo"}, "[20]": {"experiment": "Cmax in Sprague-Dawley rat at 5 mg/kg, ip", "type": "ADME, organism-based", "set-up": "dose 5 mg/kg, route intraperitoneal", "details": "in vivo"}, "[21]": {"experiment": "Half life in Sprague-Dawley rat at 5 mg/kg, ip", "type": "ADME, organism-based", "set-up": "dose 5 mg/kg, route intraperitoneal", "details": "in vivo"}}, "note": "Active and inactive are the calls of the source. No cut-off for these calls is given here."}
{"molecule": "COc1ccc(CO[C@H]([C@H](OCc2ccc(OC)cc2)c2cnc(N(C)C)nc2)[C@@H](COC(c2ccccc2)(c2ccccc2)c2ccccc2)OS(C)(=O)=O)cc1", "values": [{"measurement": "half-life", "setting": "[1]", "result": 10.3, "unit": "h"}, {"measurement": "EC50", "setting": "Plasmodium falciparum [2]", "result": 104, "unit": "nM"}, {"measurement": "AUC", "setting": "[3]", "result": 41300, "unit": "ng·h/mL"}, {"measurement": "Activity", "setting": "Plasmodium falciparum [4]", "result": "Active"}, {"measurement": "EC50", "setting": "Plasmodium falciparum [5]", "result": 116, "unit": "nM"}, {"measurement": "Activity", "setting": "Plasmodium falciparum [6]", "result": "Active"}, {"measurement": "AUC", "setting": "[7]", "result": 9790, "unit": "ng·h/mL"}, {"measurement": "inhibition", "setting": "Plasmodium chabaudi [8]", "result": "Active"}, {"measurement": "Activity", "setting": "Plasmodium falciparum [9]", "result": "Active"}, {"measurement": "Tmax", "setting": "[10]", "result": 1, "unit": "h"}, {"measurement": "selectivity ratio", "setting": "[11]", "result": "> 680"}, {"measurement": "EC50", "setting": "Plasmodium falciparum [12]", "result": 104, "unit": "nM"}, {"measurement": "remaining at 0.5 h, 1 µM", "setting": "[13]", "result": 88.6, "unit": "%"}, {"measurement": "inhibition", "setting": "Plasmodium chabaudi [14]", "result": "Dose dependent effect"}, {"measurement": "ED50", "setting": "Plasmodium chabaudi [14]; ip", "result": 0.32, "unit": "mg/kg"}, {"measurement": "Cmax", "setting": "[15]", "result": 1800, "unit": "ng/mL"}, {"measurement": "remaining at 30 min, 1 µM", "setting": "[16]", "result": 88.1, "unit": "%"}, {"measurement": "inhibition", "setting": "Plasmodium chabaudi [17]", "result": "Active"}, {"measurement": "Activity", "setting": "Plasmodium falciparum [18]", "result": "Active"}, {"measurement": "Tmax", "setting": "[19]", "result": 1, "unit": "h"}, {"measurement": "Cmax", "setting": "[20]", "result": 12900, "unit": "ng/mL"}, {"measurement": "half-life", "setting": "[21]", "result": 10.6, "unit": "h"}]}
